Measured values published in the M2OR odorant receptor database.

Columns and labels:
Conditions in all cases: stereoisomer not certain
OR13G1 (Homo sapiens) = OR13G1 (Homo sapiens) (UniProt Q8NGZ3)
How it was run: (§1)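 Each receptor–molecule pair is labelled responsive or non-responsive (inactive) according to whether the original authors judged the measured signal statistically different from baseline. The data were taken from the main text and supplementary material of published papers and checked for typos and inconsistencies. Assay methods differed by source, with transient luciferase assays in mammalian cell lines being common.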

OR13H1 (Homo sapiens) = OR13H1 (Homo sapiens) (UniProt Q8NG92)
OR13H1 (Homo sapiens), sequence (Q8NG92 whole entry): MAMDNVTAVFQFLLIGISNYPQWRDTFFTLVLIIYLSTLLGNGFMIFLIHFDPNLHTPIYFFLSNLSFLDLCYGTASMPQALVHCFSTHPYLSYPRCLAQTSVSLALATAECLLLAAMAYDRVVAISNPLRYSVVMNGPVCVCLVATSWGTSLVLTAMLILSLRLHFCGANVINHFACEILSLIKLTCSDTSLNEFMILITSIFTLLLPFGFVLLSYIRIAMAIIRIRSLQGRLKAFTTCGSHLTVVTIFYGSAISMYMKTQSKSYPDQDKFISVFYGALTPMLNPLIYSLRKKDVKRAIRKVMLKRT
How it was run: as §1

OR13J1 (Homo sapiens) = OR13J1 (Homo sapiens) (UniProt Q8NGT2)
OR13J1 (Homo sapiens), sequence (Q8NGT2 whole entry): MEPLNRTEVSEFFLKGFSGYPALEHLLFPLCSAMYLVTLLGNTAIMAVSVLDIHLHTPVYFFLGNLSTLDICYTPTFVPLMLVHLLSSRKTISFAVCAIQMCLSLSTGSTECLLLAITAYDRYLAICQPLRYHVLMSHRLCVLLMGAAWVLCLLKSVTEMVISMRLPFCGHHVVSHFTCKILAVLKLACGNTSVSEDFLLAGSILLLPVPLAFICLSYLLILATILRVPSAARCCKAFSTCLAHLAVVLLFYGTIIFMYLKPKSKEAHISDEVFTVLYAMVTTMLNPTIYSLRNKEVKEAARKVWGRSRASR
How it was run: as §1

OR14A16 (Homo sapiens) = OR14A16 (Homo sapiens) (UniProt Q8NHC5)
OR14A16 (Homo sapiens), sequence (Q8NHC5 whole entry): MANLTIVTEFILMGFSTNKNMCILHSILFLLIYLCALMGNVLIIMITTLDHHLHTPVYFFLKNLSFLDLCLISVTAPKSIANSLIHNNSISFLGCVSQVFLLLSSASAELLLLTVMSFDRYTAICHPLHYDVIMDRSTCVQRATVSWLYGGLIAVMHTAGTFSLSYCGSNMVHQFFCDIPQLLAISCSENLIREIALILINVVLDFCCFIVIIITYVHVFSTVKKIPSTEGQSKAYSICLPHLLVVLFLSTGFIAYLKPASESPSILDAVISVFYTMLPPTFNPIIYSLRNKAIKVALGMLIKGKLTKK
How it was run: as §1

OR14A2 (Homo sapiens) = OR14A2 (Homo sapiens) (UniProt Q96R54)
OR14A2 (Homo sapiens), sequence (Q96R54 whole entry): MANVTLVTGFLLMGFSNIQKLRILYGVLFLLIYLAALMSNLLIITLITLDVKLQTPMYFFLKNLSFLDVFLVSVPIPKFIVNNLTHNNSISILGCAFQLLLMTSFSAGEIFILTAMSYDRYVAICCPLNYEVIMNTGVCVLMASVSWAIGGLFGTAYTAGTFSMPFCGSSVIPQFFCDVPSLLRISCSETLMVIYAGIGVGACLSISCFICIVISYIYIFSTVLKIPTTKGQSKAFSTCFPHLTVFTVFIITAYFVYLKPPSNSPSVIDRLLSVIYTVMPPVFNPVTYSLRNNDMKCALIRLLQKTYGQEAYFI
How it was run: as §1

OR14C36 (Homo sapiens) = OR14C36 (Homo sapiens) (UniProt Q8NHC7)
OR14C36 (Homo sapiens), sequence (Q8NHC7 whole entry): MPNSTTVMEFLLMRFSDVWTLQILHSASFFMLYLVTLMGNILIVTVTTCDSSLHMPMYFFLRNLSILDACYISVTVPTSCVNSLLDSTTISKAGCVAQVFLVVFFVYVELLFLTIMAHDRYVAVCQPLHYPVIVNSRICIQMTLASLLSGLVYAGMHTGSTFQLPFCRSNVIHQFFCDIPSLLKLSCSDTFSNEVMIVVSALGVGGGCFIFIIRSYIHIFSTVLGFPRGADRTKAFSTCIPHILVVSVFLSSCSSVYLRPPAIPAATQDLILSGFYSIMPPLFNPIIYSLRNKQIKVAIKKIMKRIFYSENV
How it was run: as §1

OR14I1 (Homo sapiens) = OR14I1 (Homo sapiens) (UniProt A6ND48)
OR14I1 (Homo sapiens), sequence (A6ND48 whole entry): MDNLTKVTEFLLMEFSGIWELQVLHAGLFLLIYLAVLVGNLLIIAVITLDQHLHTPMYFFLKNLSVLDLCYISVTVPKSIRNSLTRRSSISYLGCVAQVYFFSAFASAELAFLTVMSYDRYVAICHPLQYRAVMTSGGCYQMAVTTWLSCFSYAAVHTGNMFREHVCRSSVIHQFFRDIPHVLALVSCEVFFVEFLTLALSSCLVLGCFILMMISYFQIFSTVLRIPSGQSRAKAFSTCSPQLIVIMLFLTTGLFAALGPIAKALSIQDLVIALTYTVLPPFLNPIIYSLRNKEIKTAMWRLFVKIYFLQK
How it was run: as §1

OR14J1 (Homo sapiens) = OR14J1 (Homo sapiens) (UniProt Q9UGF5)
OR14J1 (Homo sapiens), sequence (Q9UGF5 whole entry): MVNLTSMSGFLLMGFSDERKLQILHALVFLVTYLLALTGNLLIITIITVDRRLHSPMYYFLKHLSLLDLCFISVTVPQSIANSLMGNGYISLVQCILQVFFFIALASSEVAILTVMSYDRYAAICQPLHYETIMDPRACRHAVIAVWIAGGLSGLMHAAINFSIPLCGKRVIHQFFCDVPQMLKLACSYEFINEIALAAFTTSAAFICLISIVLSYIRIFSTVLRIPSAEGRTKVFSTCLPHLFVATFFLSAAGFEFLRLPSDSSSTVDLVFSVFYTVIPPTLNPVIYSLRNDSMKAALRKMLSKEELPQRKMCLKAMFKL
How it was run: as §1

OR14K1 (Homo sapiens) = OR14K1 (Homo sapiens) (UniProt Q8NGZ2)
OR14K1 (Homo sapiens), sequence (Q8NGZ2 whole entry): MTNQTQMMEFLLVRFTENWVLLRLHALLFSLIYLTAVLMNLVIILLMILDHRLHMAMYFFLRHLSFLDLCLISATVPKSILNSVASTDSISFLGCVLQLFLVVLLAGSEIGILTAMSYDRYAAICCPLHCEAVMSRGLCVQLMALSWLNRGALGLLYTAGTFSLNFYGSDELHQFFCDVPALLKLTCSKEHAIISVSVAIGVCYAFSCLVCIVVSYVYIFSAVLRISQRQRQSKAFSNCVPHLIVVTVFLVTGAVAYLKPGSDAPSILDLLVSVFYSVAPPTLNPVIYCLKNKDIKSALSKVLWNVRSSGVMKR
How it was run: as §1

Measured: odorant receptor agonist call;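 also: active if original authors judged signal statistically different from baseline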

OR13G1 (Homo sapiens), sequence (Q8NGZ3 whole entry): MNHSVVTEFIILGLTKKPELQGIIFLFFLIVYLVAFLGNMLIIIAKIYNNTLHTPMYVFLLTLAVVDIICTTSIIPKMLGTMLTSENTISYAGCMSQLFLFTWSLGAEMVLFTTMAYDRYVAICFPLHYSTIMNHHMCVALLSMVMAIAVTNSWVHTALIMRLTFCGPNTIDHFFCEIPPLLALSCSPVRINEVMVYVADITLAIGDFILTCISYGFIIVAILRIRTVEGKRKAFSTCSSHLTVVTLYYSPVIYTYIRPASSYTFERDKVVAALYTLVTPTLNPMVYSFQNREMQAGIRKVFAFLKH

Cc1c([N+](=O)[O-])c(C)c([N+](=O)[O-])c(C(C)(C)C)c1[N+](=O)[O-]
inactive: all assays above

C=CCOC(=O)Cc1ccccc1
inactive: all assays above
